In data set [1] the target is T1, Prostaglandin G/H synthase 1 (Ovis aries, UniProt P05979).
T1 sequence (P05979 whole entry): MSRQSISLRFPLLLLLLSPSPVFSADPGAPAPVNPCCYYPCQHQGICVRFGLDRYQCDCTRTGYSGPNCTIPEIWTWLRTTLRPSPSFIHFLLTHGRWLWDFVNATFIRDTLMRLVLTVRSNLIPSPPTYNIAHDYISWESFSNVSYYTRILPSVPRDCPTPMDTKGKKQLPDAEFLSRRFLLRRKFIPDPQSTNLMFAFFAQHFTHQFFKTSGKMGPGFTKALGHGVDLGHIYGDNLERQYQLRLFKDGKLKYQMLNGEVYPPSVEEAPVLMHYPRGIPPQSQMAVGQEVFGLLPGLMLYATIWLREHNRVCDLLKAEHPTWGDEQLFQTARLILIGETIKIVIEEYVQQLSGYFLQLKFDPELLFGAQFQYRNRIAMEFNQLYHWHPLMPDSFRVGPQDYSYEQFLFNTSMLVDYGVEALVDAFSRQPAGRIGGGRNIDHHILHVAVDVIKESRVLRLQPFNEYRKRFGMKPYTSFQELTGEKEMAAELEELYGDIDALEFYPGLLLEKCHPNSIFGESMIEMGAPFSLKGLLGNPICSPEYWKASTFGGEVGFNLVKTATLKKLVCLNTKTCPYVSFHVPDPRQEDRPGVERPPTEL
The data set can be described thus: Inhibition of ovine COX1 assessed as reduction in Prostaglandin production by enzyme immunoassay. The procedure, abridged: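 Enzyme immunoassay kit with ovine COX-1 (human recombinant COX-2 also supplied). Colour intensity read spectrophotometrically; signal is proportional to PG tracer bound to the well and inversely proportional to free PG in the well. Inhibition calculated against control incubations. IC50 taken from the log concentration vs % inhibition curve.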

Data set [2] concerns Rattus norvegicus. The data set can be described thus: Anti-inflammatory activity against carrageenan-induced Wistar albino rat paw edema model assessed as paw edema volume at 20 mg/kg, po pretreated for 30 mins followed by carrageenan-challenge measured after 3 hrs by plethysmographic method (reference value: 1.14 ml). In kind it is functional.
For data set [3], the system named is Rattus norvegicus. Nature of the data set: Ulcerogenicity in Wistar albino rat assessed as severity index at 60 mg/kg, po measured after 6 hrs. It is filed as toxicity, organism-based. To be noted: in vivo.
The test system of data set [4] is Rattus norvegicus. The data set can be described thus: Anti-inflammatory activity against carrageenan-induced Wistar albino rat paw edema model assessed as paw edema volume at 20 mg/kg, po pretreated for 30 mins followed by carrageenan-challenge measured immediately by plethysmographic method (reference value: 0.7 ml). It is filed as functional. On the technique in general: Carrageenan injected into the paw causes an acute inflammation.

In data set [5] the test system is Rattus norvegicus. The data set can be described thus: Anti-inflammatory activity against carrageenan-induced Wistar albino rat paw edema model assessed as inhibition of paw edema at 20 mg/kg, po pretreated for 30 mins followed by carrageenan-challenge measured at 1 hr interval for 3 hrs by plethysmographic method relative to control. In kind it is functional. An outline of the steps: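 Wistar albino rats housed at 25-28 °C, 50–65% relative humidity, 12 h light/dark cycle; five per group. Oral dosing; control group given an equivalent volume of normal saline. Half an hour later, 0.1 ml of 1.0% w/v carrageenan in 0.9% saline injected into the sub-plantar tissue of the hind paw. […] Values taken at 3 h as mean ± SEM; Tukey's test versus control.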

Structures are written as SMILES.

For orientation: IC50 means the concentration that gives 50% inhibition. In the case of `COc1ccc(-c2nc3cc(NC(=O)c4ccccc4)ccc3o2)cc1OC`, the IC50 in data set [1] was determined as 6.2 µM.
One may read the inhibition in vivo as the share of the control response that was lost under treatment. Take `COc1ccc(-c2nc3cc(NC(=O)c4ccccc4Cl)ccc3o2)cc1OC`: the half-maximal inhibitory concentration (IC50) in data set [1] stood at 1.02 µM. Further, the Activity came to 0.74 mL in data set [2] and 0.66 mL in data set [4]. Also, the UI in data set [3] turned out to be 0.8. In data set [5], the inhibition in vivo at 20 mg/kg turned out to be 84.1%.
`COc1ccc(-c2nc3cc(NC(=O)c4ccccc4C)ccc3o2)cc1OC`: the IC50 in data set [1] amounted to 9.21 µM.
On to `COc1ccc(-c2nc3cc(NC(=O)c4cccc(C)c4)ccc3o2)cc1OC`, for which the 50% inhibitory concentration (IC50) in data set [1] stood at 5.21 µM.
Take `COc1ccc(-c2nc3cc(NC(=O)c4ccc(C)cc4)ccc3o2)cc1OC`: the IC50 in data set [1] was determined as 7.84 µM.
For `COc1ccc(-c2nc3cc(NC(=O)c4cccc(Cl)c4)ccc3o2)cc1OC`, in data set [1], the half-inhibitory concentration (IC50) is 8.82 µM.
For the compound `COc1ccc(-c2nc3cc(NC(=O)c4ccc(Cl)cc4)ccc3o2)cc1OC`, the IC50 in data set [1] amounted to 7.32 µM.
Consider `COc1ccc(-c2nc3cc(NC(=O)c4ccccc4Br)ccc3o2)cc1OC`, for which the 50% inhibitory concentration (IC50) in data set [1] turned out to be 10.1 µM.
In the case of `COc1ccc(-c2nc3cc(NC(=O)c4cc([N+](=O)[O-])ccc4Cl)ccc3o2)cc1OC`, the 50% inhibitory concentration (IC50) in data set [1] came out at 10.2 µM.
Take `COc1ccc(-c2nc3cc(NC(=O)c4ccc(O)cc4)ccc3o2)cc1OC`: the IC50 in data set [1] stood at 58.2 µM.
On to `COc1ccc(C(=O)Nc2ccc3oc(-c4ccc(OC)c(OC)c4)nc3c2)cc1OC`, for which, in data set [1], the concentration for half-maximal inhibition (IC50) amounted to 8.2 µM.
As to `CC(C)Cc1ccc(C(C)C(=O)O)cc1` (configuration not stated) [IBUPROFEN], the UI in data set [3] turned out to be 2.2. In addition, the inhibition in vivo at 20 mg/kg in data set [5] was 65.9%.
In the case of `COc1ccc(C(=O)Nc2ccc3oc(-c4ccc(OC)c(OC)c4)nc3c2)cc1`, the IC50 in data set [1] was 16.3 µM.
As to `COc1ccc(-c2nc3cc(NC(=O)c4cccc([N+](=O)[O-])c4)ccc3o2)cc1OC`, the IC50 in data set [1] amounted to 5.52 µM. Also, the Activity turned out to be 0.77 mL in data set [2] and 0.57 mL in data set [4]. Also, in data set [5], the inhibition in vivo at 20 mg/kg worked out at 54.5%.
Consider `COc1cc(OC)cc(C(=O)Nc2ccc3oc(-c4ccc(OC)c(OC)c4)nc3c2)c1`, for which the IC50 in data set [1] was found to be 6.02 µM. Besides, the Activity in data set [2] worked out at 0.81 mL; in data set [4] it was 0.67 mL. The UI in data set [3] came to 2.1. In addition, in data set [5], the inhibition in vivo at 20 mg/kg was determined as 68.2%.
For `COc1ccc(-c2nc3cc(NC(=O)c4ccc([N+](=O)[O-])cc4Cl)ccc3o2)cc1OC`, the 50% inhibitory concentration (IC50) in data set [1] is 5.15 µM. In addition, the Activity was determined as 0.77 mL in data set [2] and 0.71 mL in data set [4]. In data set [3], the UI amounted to 1. In addition, in data set [5], the inhibition in vivo at 20 mg/kg was 72.7%.
`COc1ccc(-c2nc3cc(NC(=O)c4ccc([N+](=O)[O-])cc4)ccc3o2)cc1OC`: in data set [1], the IC50 stood at 3.23 µM. The values for the Activity in data set [2] and in data set [4] were 0.8 mL and 0.71 mL, respectively. In data set [3], the UI is 1.8. The inhibition in vivo at 20 mg/kg in data set [5] was found to be 79.5%.

The values above are taken from ChEMBL document CHEMBL4184229, “Synthesis, biological evaluation and docking study of a new series of di-substituted benzoxazole derivatives as selective COX-2 inhibitors and anti-inflammatory agents” (Bioorg Med Chem, 2018).
